Reference: ChEMBL document CHEMBL4043061, “Potent, Selective, Allosteric Inhibition of Human Plasmin by Sulfated Non-Saccharide Glycosaminoglycan Mimetics” (J Med Chem, 2017)

How the values were obtained:
[1] = target: T1, Plasminogen (Homo sapiens, UniProt P00747); assay: Allosteric inhibition of full length human plasmin by using chromogenic substrate spectrozyme PL preincubated for 5 mins followed by substrate addition by spectrophotometric method
Summary of the method: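 Inhibitor added from 0–20 mM aqueous stocks, or vehicle. After 5 min, Spectrozyme PL added (1 mM stock). Residual activity taken from initial rate of A405 rise. Logistic fit gives IC50, efficacy and Hill slope.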

[2] = target: T1, Plasminogen; assay: Binding affinity to human plasmin assessed as loss of intrinsic tryptophan fluorescence at 250 uM by spectrofluorometric method
[3] = target: Coagulation factor XI (Homo sapiens, UniProt P03951); assay: Inhibition of human F11a by using chromogenic substrate S-2366 preincubated for 5 mins followed by substrate addition by spectrophotometric method
Sequence of Coagulation factor XI (P03951 19-387 limits assumed): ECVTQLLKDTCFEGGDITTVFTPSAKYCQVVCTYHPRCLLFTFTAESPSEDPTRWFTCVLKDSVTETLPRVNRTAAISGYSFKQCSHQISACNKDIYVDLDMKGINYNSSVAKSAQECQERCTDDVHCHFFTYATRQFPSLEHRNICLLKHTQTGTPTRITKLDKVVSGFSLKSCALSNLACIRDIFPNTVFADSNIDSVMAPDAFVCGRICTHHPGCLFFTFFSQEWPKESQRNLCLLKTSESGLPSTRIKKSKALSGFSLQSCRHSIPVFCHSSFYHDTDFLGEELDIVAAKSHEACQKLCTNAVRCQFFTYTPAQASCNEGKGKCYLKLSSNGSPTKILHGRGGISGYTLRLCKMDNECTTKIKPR
Sequence of Coagulation factor XI (P03951 388-625 limits assumed): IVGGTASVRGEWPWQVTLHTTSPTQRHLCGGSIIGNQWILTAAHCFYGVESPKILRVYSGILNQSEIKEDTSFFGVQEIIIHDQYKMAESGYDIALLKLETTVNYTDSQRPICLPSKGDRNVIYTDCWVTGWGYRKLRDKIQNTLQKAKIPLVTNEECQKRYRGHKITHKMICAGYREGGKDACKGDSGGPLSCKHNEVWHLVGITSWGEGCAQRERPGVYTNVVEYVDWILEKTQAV
Summary of the method: (§1)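 Tris-HCl pH 7.4 buffer (100 mM NaCl, 2.5 mM CaCl2, 0.1% PEG8000, 0.02% Tween80) at 37 °C; factor IXa buffer also held 33% ethylene glycol. Final enzyme: factor Xa 1.09 nM, XIa 0.75 nM, XIIa 10 nM, IXa 250 nM, trypsin 0.145 µg/mL, chymotrypsin […]. Inhibitor from 0–20 mM stock, 5 min preincubation, then substrate. Initial A405 rate, sigmoidal dose–response fit.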

[4] = target: Coagulation factor X (Homo sapiens, UniProt P00742); assay: Inhibition of human F10a by using chromogenic substrate spectrozyme F10a preincubated for 5 mins followed by substrate addition by spectrophotometric method; summary of the method: as §1
Sequence of Coagulation factor X (P00742 41-179 limits assumed): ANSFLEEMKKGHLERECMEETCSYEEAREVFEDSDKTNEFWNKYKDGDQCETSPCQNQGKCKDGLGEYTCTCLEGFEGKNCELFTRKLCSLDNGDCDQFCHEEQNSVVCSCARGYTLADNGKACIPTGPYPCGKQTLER
Sequence of Coagulation factor X (P00742 235-488 limits assumed): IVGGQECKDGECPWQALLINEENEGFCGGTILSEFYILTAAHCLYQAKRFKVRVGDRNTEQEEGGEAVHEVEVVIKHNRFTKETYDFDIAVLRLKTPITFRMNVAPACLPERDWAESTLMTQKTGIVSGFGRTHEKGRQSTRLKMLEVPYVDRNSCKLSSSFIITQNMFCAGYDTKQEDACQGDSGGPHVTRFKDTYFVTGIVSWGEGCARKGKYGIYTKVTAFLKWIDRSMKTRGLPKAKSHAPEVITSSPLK

[5] = target: Prothrombin (Homo sapiens, UniProt P00734); assay: Inhibition of human thrombin by using chromogenic substrate spectrozyme TH preincubated for 5 mins followed by substrate addition by spectrophotometric method
Summary of the method: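 Thrombin at 6 nM final, 25 °C, in 20 mM Tris-HCl pH 7.4 with 100 mM NaCl, 2.5 mM CaCl2, 0.1% PEG8000, 0.02% Tween80. Inhibitor (0–20 mM stock) or vehicle preincubated 5 min with enzyme. Spectrozyme TH added (1.0 mM stock). Residual activity read as initial rate of A405 increase and fitted to a sigmoidal dose–response curve.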

[6] = target: T2, Coagulation factor XII (Homo sapiens, UniProt P00748); assay: Inhibition of human F12a by using chromogenic substrate spectrozyme F12a preincubated for 5 mins followed by substrate addition by spectrophotometric method
T2 sequence (P00748 whole entry): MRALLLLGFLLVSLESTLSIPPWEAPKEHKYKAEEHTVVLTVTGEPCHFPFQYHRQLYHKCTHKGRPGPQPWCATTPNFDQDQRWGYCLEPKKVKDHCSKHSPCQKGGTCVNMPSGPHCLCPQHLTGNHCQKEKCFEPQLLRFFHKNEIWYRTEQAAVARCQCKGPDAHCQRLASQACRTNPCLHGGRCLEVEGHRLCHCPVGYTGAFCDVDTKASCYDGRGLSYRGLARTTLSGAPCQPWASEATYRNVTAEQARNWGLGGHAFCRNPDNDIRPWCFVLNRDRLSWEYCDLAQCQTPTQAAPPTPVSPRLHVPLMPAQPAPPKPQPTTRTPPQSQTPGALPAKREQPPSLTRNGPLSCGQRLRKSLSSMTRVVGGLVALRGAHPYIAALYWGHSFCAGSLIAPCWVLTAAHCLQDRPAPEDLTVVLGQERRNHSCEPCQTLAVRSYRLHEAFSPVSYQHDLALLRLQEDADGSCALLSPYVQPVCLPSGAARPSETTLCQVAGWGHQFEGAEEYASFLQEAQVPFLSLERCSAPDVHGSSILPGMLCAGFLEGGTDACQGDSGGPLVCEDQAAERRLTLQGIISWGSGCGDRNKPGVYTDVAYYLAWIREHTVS

[7] = target: Coagulation factor IX (Homo sapiens, UniProt P00740); assay: Inhibition of human F9a by using chromogenic substrate spectrozyme F9a preincubated for 5 mins followed by substrate addition by spectrophotometric method
Sequence of Coagulation factor IX (P00740 47-191 limits assumed): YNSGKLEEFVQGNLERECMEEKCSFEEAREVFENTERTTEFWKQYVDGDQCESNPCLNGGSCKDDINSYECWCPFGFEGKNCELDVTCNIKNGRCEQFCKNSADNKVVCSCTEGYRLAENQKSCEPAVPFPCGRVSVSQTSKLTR
Sequence of Coagulation factor IX (P00740 227-461 limits assumed): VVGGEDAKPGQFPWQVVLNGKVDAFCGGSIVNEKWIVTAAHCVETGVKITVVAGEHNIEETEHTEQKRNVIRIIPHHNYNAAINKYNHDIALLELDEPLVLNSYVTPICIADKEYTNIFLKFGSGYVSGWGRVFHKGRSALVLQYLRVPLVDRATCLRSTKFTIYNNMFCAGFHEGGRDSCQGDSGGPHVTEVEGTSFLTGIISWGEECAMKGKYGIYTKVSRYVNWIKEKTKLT

[8] = Inhibition of human trypsin using chromogenic substrate SS-2222 preincubated for 5 mins followed by substrate addition by spectrophotometric method; summary of the method: as §1
[9] = Inhibition of human chymotrypsin using chromogenic substrate spectrozyme Cty preincubated for 5 mins followed by substrate addition by spectrophotometric method; summary of the method: as §1
[10] = target: T1, Plasminogen; assay: Binding affinity to human dansyl-EGR-chloromethylketone-plasmin complex assessed as loss of intrinsic tryptophan fluorescence by spectrofluorometric method

T1 sequence (P00747 97-580 limits assumed): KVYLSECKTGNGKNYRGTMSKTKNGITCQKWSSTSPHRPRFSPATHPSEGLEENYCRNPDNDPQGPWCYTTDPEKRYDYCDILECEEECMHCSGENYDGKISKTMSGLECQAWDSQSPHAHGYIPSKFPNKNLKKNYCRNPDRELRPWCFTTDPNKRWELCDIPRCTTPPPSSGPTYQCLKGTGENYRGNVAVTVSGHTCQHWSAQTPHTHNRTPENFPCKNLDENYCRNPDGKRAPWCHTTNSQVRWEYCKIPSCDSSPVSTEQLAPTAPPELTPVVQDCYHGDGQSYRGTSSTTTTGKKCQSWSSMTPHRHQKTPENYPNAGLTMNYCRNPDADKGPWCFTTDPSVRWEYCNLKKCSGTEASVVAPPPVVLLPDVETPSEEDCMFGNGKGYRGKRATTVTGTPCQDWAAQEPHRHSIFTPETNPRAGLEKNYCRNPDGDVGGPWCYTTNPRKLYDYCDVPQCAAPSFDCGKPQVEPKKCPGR
T1 sequence (P00747 581-810 limits assumed): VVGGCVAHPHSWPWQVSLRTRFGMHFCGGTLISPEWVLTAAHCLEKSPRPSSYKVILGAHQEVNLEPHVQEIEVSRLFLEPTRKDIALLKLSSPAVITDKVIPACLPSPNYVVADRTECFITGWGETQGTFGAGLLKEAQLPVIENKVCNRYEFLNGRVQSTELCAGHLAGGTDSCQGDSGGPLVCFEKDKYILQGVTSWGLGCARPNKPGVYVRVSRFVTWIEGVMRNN

Compound | IC50 [1] [µM] | also measured
Cc1cc(COc2cc(OS(=O)(=O)O)cc3oc(-c4ccc(OS(=O)(=O)O)c(OS(=O)(=O)O)c4)c(OS(=O)(=O)O)c(=O)c23)c(C)cc1COc1cc(OS(=O)(=O)O)cc2oc(-c3ccc(OS(=O)(=O)O)c(OS(=O)(=O)O)c3)c(OS(=O)(=O)O)c(=O)c12 | 6.5 | Kd [2]: 1 µM
O=c1c(O)c(-c2ccc(O)c(O)c2)oc2cc(O)cc(OCc3ccc(COc4cc(O)cc5oc(-c6ccc(O)c(O)c6)c(O)c(=O)c45)cc3)c12 | 116 | IC50 [3]: 208 µM; IC50 [4]: 212 µM; IC50 [5]: 267 µM
O=c1cc(-c2ccc(OS(=O)(=O)O)cc2)oc2cc(OS(=O)(=O)O)cc(OC/C=C/COc3cc(OS(=O)(=O)O)cc4oc(-c5ccc(OS(=O)(=O)O)cc5)cc(=O)c34)c12 | 121 | Kd [2]: 3.6 µM
O=c1cc(-c2ccc(OS(=O)(=O)O)cc2)oc2cc(OS(=O)(=O)O)cc(OCc3ccc(-c4ccc(COc5cc(OS(=O)(=O)O)cc6oc(-c7ccc(OS(=O)(=O)O)cc7)cc(=O)c56)cc4)cc3)c12 | 47 | 
O=c1cc(-c2ccc(OS(=O)(=O)O)cc2)oc2cc(OS(=O)(=O)O)cc(OCc3ccc(COc4cc(OS(=O)(=O)O)cc5oc(-c6ccc(OS(=O)(=O)O)c(OS(=O)(=O)O)c6)c(OS(=O)(=O)O)c(=O)c45)cc3)c12 | 14 | 
O=c1c(OS(=O)(=O)O)c(-c2ccc(OS(=O)(=O)O)c(OS(=O)(=O)O)c2)oc2cc(OS(=O)(=O)O)cc(OCc3cccc(COc4cc(OS(=O)(=O)O)cc5oc(-c6ccc(OS(=O)(=O)O)c(OS(=O)(=O)O)c6)c(OS(=O)(=O)O)c(=O)c45)n3)c12 | 231 | 
O=c1c(OS(=O)(=O)O)c(-c2ccc(OS(=O)(=O)O)c(OS(=O)(=O)O)c2)oc2cc(OS(=O)(=O)O)cc(OCc3cccc(COc4cc(OS(=O)(=O)O)cc5oc(-c6ccc(OS(=O)(=O)O)c(OS(=O)(=O)O)c6)c(OS(=O)(=O)O)c(=O)c45)c3)c12 | 73 | 
O=c1c(OS(=O)(=O)O)c(-c2ccc(OS(=O)(=O)O)c(OS(=O)(=O)O)c2)oc2cc(OS(=O)(=O)O)cc(OCc3ccc(COc4cc(OS(=O)(=O)O)cc5oc(-c6ccc(OS(=O)(=O)O)c(OS(=O)(=O)O)c6)c(OS(=O)(=O)O)c(=O)c45)cc3)c12 |  | IC50 [6]: > 1000 µM; IC50 [7]: > 2000 µM; IC50 [8]: > 440 µM; IC50 [3]: 180 µM; IC50 [4]: 505 µM; IC50 [5]: 156 µM; IC50 [9]: 196 µM
O=c1c(OS(=O)(=O)O)c(-c2ccc(OS(=O)(=O)O)c(OS(=O)(=O)O)c2)oc2cc(OS(=O)(=O)O)cc(OCc3ccc(-c4ccc(COc5cc(OS(=O)(=O)O)cc6oc(-c7ccc(OS(=O)(=O)O)c(OS(=O)(=O)O)c7)c(OS(=O)(=O)O)c(=O)c56)cc4)cc3)c12 | 37 | 

More lines, main results first:

IC50 [1] [µM] | Compound | also measured
282 | O=c1cc(-c2ccc(OS(=O)(=O)O)cc2)oc2cc(OS(=O)(=O)O)cc(OCCCCOc3cc(OS(=O)(=O)O)cc4oc(-c5ccc(OS(=O)(=O)O)cc5)cc(=O)c34)c12 | 
34 | O=c1cc(-c2ccc(OS(=O)(=O)O)cc2)oc2cc(OS(=O)(=O)O)cc(OCc3ccc(COc4cc(OS(=O)(=O)O)cc5oc(-c6ccc(OS(=O)(=O)O)cc6)cc(=O)c45)cc3)c12 | 
42 | O=c1cc(-c2ccc(OS(=O)(=O)O)cc2)oc2cc(OS(=O)(=O)O)cc(OCc3cccc(COc4cc(OS(=O)(=O)O)cc5oc(-c6ccc(OS(=O)(=O)O)cc6)cc(=O)c45)n3)c12 | 
> 1000 | O=c1cc(-c2ccc(OS(=O)(=O)O)cc2)oc2cc(OS(=O)(=O)O)cc(OCCCOc3cc(OS(=O)(=O)O)cc4oc(-c5ccc(OS(=O)(=O)O)cc5)cc(=O)c34)c12 | 
34 | O=c1cc(-c2ccc(OS(=O)(=O)O)cc2)oc2cc(OS(=O)(=O)O)cc(OCc3cccc(COc4cc(OS(=O)(=O)O)cc5oc(-c6ccc(OS(=O)(=O)O)cc6)cc(=O)c45)c3)c12 | 
71 | O=c1cc(-c2ccc(OS(=O)(=O)O)cc2)oc2cc(OS(=O)(=O)O)cc(OCCOc3cc(OS(=O)(=O)O)cc4oc(-c5ccc(OS(=O)(=O)O)cc5)cc(=O)c34)c12 | 
20 | Cc1cc(COc2cc(OS(=O)(=O)O)cc3oc(-c4ccc(OS(=O)(=O)O)cc4)cc(=O)c23)c(C)cc1COc1cc(OS(=O)(=O)O)cc2oc(-c3ccc(OS(=O)(=O)O)cc3)cc(=O)c12 | Kd [10]: 5.4 µM; Kd [2]: 1.9 µM
